# Active and inactive are the calls of the source. No cut-off for these calls is given here.
# Columns and labels:
# Rattus norvegicus [1] = assay: Effect on heart rate in anesthetized Wistar rat assessed as number of beats per minutes at 40 mg/kg, ip after 15 mins by electrocardiography; format: functional; settings: route intraperitoneal
# How it was run: (§1)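 Wistar rats (250–300 g) anaesthetised with thiopental 60 mg/kg ip, then given compound ip at 40 mg/kg in 0.5% aqueous methyl cellulose. ECG recorded by transducer, with heart rate (beats/min) and P–Q, QRS and Q–T intervals (ms) taken at 0, 15, 30, 45 and 60 min after dosing.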
# Rattus norvegicus [2] = assay: Effect on heart rate in anesthetized Wistar rat assessed as number of beats per minutes at 40 mg/kg, ip after 30 mins by electrocardiography; format: functional; settings: route intraperitoneal; how it was run: as §1
# Rattus norvegicus [3] = assay: Effect on heart rate in anesthetized Wistar rat assessed as number of beats per minutes at 40 mg/kg, ip after 45 mins by electrocardiography; format: functional; settings: route intraperitoneal; how it was run: as §1
# Rattus norvegicus [4] = assay: Effect on heart rate in anesthetized Wistar rat assessed as number of beats per minutes at 40 mg/kg, ip after 60 mins by electrocardiography; format: functional; settings: route intraperitoneal; how it was run: as §1
# Rattus norvegicus [5] = assay: Effect on heart rate in anesthetized Wistar rat assessed as number of P-Q-intervals at 40 mg/kg, ip after 15 mins by electrocardiography; format: functional; settings: route intraperitoneal; how it was run: as §1
# Rattus norvegicus [6] = assay: Effect on heart rate in anesthetized Wistar rat assessed as number of P-Q-intervals at 40 mg/kg, ip after 30 mins by electrocardiography; format: functional; settings: route intraperitoneal; how it was run: as §1
# Rattus norvegicus [7] = assay: Effect on heart rate in anesthetized Wistar rat assessed as number of P-Q-intervals at 40 mg/kg, ip after 45 mins by electrocardiography; format: functional; settings: route intraperitoneal; how it was run: as §1
# Rattus norvegicus [8] = assay: Effect on heart rate in anesthetized Wistar rat assessed as number of P-Q-intervals at 40 mg/kg, ip after 60 mins by electrocardiography; format: functional; settings: route intraperitoneal; how it was run: as §1
# Rattus norvegicus [9] = assay: Effect on heart rate in anesthetized Wistar rat assessed as number of QRS complex at 40 mg/kg, ip after 15 mins by electrocardiography; format: functional; settings: route intraperitoneal; how it was run: as §1
# Rattus norvegicus [10] = assay: Effect on heart rate in anesthetized Wistar rat assessed as number of QRS complex at 40 mg/kg, ip after 30 mins by electrocardiography; format: functional; settings: route intraperitoneal; how it was run: as §1
# Rattus norvegicus [11] = assay: Effect on heart rate in anesthetized Wistar rat assessed as number of QRS complex at 40 mg/kg, ip after 45 mins by electrocardiography; format: functional; settings: route intraperitoneal; how it was run: as §1
# Rattus norvegicus [12] = assay: Effect on heart rate in anesthetized Wistar rat assessed as number of QRS complex at 40 mg/kg, ip after 60 mins by electrocardiography; format: functional; settings: route intraperitoneal; how it was run: as §1
# Rattus norvegicus [13] = assay: Effect on heart rate in anesthetized Wistar rat assessed as number of Q-T-intervals at 40 mg/kg, ip after 15 mins by electrocardiography; format: functional; settings: route intraperitoneal; how it was run: as §1
# Rattus norvegicus [14] = assay: Effect on heart rate in anesthetized Wistar rat assessed as number of Q-T-intervals at 40 mg/kg, ip after 30 mins by electrocardiography; format: functional; settings: route intraperitoneal; how it was run: as §1
# Rattus norvegicus [15] = assay: Effect on heart rate in anesthetized Wistar rat assessed as number of Q-T-intervals at 40 mg/kg, ip after 45 mins by electrocardiography; format: functional; settings: route intraperitoneal; how it was run: as §1
# Rattus norvegicus [16] = assay: Effect on heart rate in anesthetized Wistar rat assessed as number of Q-T-intervals at 40 mg/kg, ip after 60 mins by electrocardiography; format: functional; settings: route intraperitoneal; how it was run: as §1
# Rattus norvegicus [17] = assay: Cardiovascular effect in anaesthetized Wistar rat assessed as mean arterial pressure at 40 mg/kg, ip after 15 mins; format: functional, Artery; settings: route intraperitoneal
# How it was run: (§2)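 Adult normotensive Wistar rats (250–300 g) under thiopental (60 mg/kg ip). Right carotid artery cannulated with a heparinised catheter (20 IU/mL in saline, flushed every 30 min) connected to a pressure transducer. Measurement began one hour after surgery. Compound given ip at 40 mg/kg in 0.5% methyl cellulose, with mean arterial pressure read at 0, 15, 30, 45 and 60 min.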
# Rattus norvegicus [18] = assay: Cardiovascular effect in anaesthetized Wistar rat assessed as mean arterial pressure at 40 mg/kg, ip after 30 mins; format: functional, Artery; settings: route intraperitoneal; how it was run: as §2
# Rattus norvegicus [19] = assay: Cardiovascular effect in anaesthetized Wistar rat assessed as mean arterial pressure at 40 mg/kg, ip after 45 mins; format: functional, Artery; settings: route intraperitoneal; how it was run: as §2
# Rattus norvegicus [20] = assay: Cardiovascular effect in anaesthetized Wistar rat assessed as mean arterial pressure at 40 mg/kg, ip after 60 mins; format: functional, Artery; settings: route intraperitoneal; how it was run: as §2
# Rattus norvegicus [21] = assay: Antiarrhythmic activity in anaesthetized Wistar rat assessed as decrease in BaCl2-induced cardiac rhythm disturbance at 40 mg/kg, ip 60 mins before arrhythmogen challenge; format: functional, organism-based; set-up: dose 40 mg/kg; settings: Heart
# How it was run: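 Rats (thiopental 60 mg/kg ip anaesthesia) given test compound ip at 40 mg/kg, suspended in 0.5% aqueous methyl cellulose, 60 min before iv barium chloride (32 mg/kg) to evoke arrhythmia. Scored by reduction of rhythm disturbances (premature ventricular beats, ventricular tachycardia, fibrillation) and mortality.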
# Rattus norvegicus [22] = assay: Vasorelaxation activity […] assessed as inhibition of norepinephrine-induced contraction of aorta ring at 0.1 mg/ml; format: functional
# How it was run: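 Isolated Wistar rat aorta rings in physiological salt solution at 37 °C, gassed 95% O2/5% CO2, isometric tension, 60 min equilibration. After contraction plateau, test compound (0.1 mg/mL) added cumulatively; EC50 (g/mL) derived from cumulative concentration–response curves against norepinephrine.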
# Rattus norvegicus [23] = species on record: Rattus norvegicus; assay: NO release in Wistar rat by Griess reagent assay in presence of L-cysteine relative to control
structure (smiles),measurement,setting,value
O=C(CO[N+](=O)[O-])NNC(=O)c1ccc(NCC(O)CN2C(=O)/C(=C/c3ccc(O)cc3)S/C2=N/c2ccccc2)cc1 (stereo not drawn),Activity,Rattus norvegicus [1],290.03
same,Activity,Rattus norvegicus [2],272.68
same,Activity,Rattus norvegicus [3],258.51
same,Activity,Rattus norvegicus [4],278.31
same,Activity,Rattus norvegicus [5],55.2
same,Activity,Rattus norvegicus [6],56
same,Activity,Rattus norvegicus [7],56.2
same,Activity,Rattus norvegicus [8],54.8
same,Activity,Rattus norvegicus [9],20.4
same,Activity,Rattus norvegicus [10],21.4
same,Activity,Rattus norvegicus [11],22.4
same,Activity,Rattus norvegicus [12],20.6
same,Activity,Rattus norvegicus [13],74.8
same,Activity,Rattus norvegicus [14],76
same,Activity,Rattus norvegicus [15],77.2
same,Activity,Rattus norvegicus [16],74.4
same,Activity,Rattus norvegicus [17],79.52 mmHg
same,Activity,Rattus norvegicus [18],68.96 mmHg
same,Activity,Rattus norvegicus [19],63.34 mmHg
same,Activity,Rattus norvegicus [20],77.31 mmHg
same,Activity,Rattus norvegicus [21],Active
same,EC50,Rattus norvegicus [22],32.4 µg/mL
same,% NO release,Rattus norvegicus [23],0.3%
O=C(CO[N+](=O)[O-])NNC(=O)c1ccc(NCC(O)CN2C(=O)/C(=C/c3ccccc3)S/C2=N/c2ccccc2)cc1 (stereo not drawn),Activity,Rattus norvegicus [1],292.18
same,Activity,Rattus norvegicus [2],269.11
same,Activity,Rattus norvegicus [3],276.83
same,Activity,Rattus norvegicus [4],291.8
same,Activity,Rattus norvegicus [5],52.2
same,Activity,Rattus norvegicus [6],53.6
same,Activity,Rattus norvegicus [7],54.2
same,Activity,Rattus norvegicus [8],55.4
same,Activity,Rattus norvegicus [9],19.4
same,Activity,Rattus norvegicus [10],21.2
same,Activity,Rattus norvegicus [11],20.6
same,Activity,Rattus norvegicus [12],21.6
same,Activity,Rattus norvegicus [13],81.8
same,Activity,Rattus norvegicus [14],63.2
same,Activity,Rattus norvegicus [15],84.6
same,Activity,Rattus norvegicus [16],86.2
same,Activity,Rattus norvegicus [17],78.67 mmHg
same,Activity,Rattus norvegicus [18],62.21 mmHg
same,Activity,Rattus norvegicus [19],67.54 mmHg
same,Activity,Rattus norvegicus [20],71.29 mmHg
same,Activity,Rattus norvegicus [21],Active
same,EC50,Rattus norvegicus [22],34.7 µg/mL
same,% NO release,Rattus norvegicus [23],0.33%
Cc1ccc(/C=C2\S/C(=N/c3ccccc3)N(CC(O)CNc3ccc(C(=O)NNC(=O)CO[N+](=O)[O-])cc3)C2=O)cc1 (stereo not drawn),Activity,Rattus norvegicus [1],303.44
same,Activity,Rattus norvegicus [2],291.92
same,Activity,Rattus norvegicus [3],279.98
same,Activity,Rattus norvegicus [4],297.59
same,Activity,Rattus norvegicus [5],49.6
same,Activity,Rattus norvegicus [6],51.2
same,Activity,Rattus norvegicus [7],52
same,Activity,Rattus norvegicus [8],50.2
same,Activity,Rattus norvegicus [9],23.2
same,Activity,Rattus norvegicus [10],23.6
same,Activity,Rattus norvegicus [11],24
same,Activity,Rattus norvegicus [12],22.8
same,Activity,Rattus norvegicus [13],72.8
same,Activity,Rattus norvegicus [14],73.4
same,Activity,Rattus norvegicus [15],74.8
same,Activity,Rattus norvegicus [16],72.2
same,Activity,Rattus norvegicus [17],91.1 mmHg
same,Activity,Rattus norvegicus [18],79.16 mmHg
same,Activity,Rattus norvegicus [19],72.21 mmHg
same,Activity,Rattus norvegicus [20],88.93 mmHg
same,EC50,Rattus norvegicus [22],28.2 µg/mL
same,% NO release,Rattus norvegicus [23],0.27%
COc1cc(/C=C2\S/C(=N/c3ccccc3)N(CC(O)CNc3ccc(C(=O)NNC(=O)CO[N+](=O)[O-])cc3)C2=O)cc(OC)c1OC (stereo not drawn),Activity,Rattus norvegicus [1],301.97
same,Activity,Rattus norvegicus [2],293.35
same,Activity,Rattus norvegicus [3],277.12
same,Activity,Rattus norvegicus [4],291.2
same,Activity,Rattus norvegicus [5],55
same,Activity,Rattus norvegicus [6],56.2
same,Activity,Rattus norvegicus [7],57.6
same,Activity,Rattus norvegicus [8],54.8
same,Activity,Rattus norvegicus [9],21.2
same,Activity,Rattus norvegicus [10],22
same,Activity,Rattus norvegicus [11],23.2
same,Activity,Rattus norvegicus [12],22.8
same,Activity,Rattus norvegicus [13],79.6
same,Activity,Rattus norvegicus [14],80.8
same,Activity,Rattus norvegicus [15],82.2
same,Activity,Rattus norvegicus [16],83.8
same,Activity,Rattus norvegicus [17],82.81 mmHg
same,Activity,Rattus norvegicus [18],73.93 mmHg
same,Activity,Rattus norvegicus [19],62.69 mmHg
same,Activity,Rattus norvegicus [20],81.25 mmHg
same,EC50,Rattus norvegicus [22],60.3 µg/mL
same,% NO release,Rattus norvegicus [23],0.32%
O=C(CO[N+](=O)[O-])NNC(=O)c1ccc(NCC(O)CN2C(=O)/C(=C/c3ccc(F)cc3)S/C2=N/c2ccccc2)cc1 (stereo not drawn),Activity,Rattus norvegicus [1],300.28
same,Activity,Rattus norvegicus [2],289.83
same,Activity,Rattus norvegicus [3],294.11
same,Activity,Rattus norvegicus [4],300.39
same,Activity,Rattus norvegicus [5],51.7
same,Activity,Rattus norvegicus [6],52.2
same,Activity,Rattus norvegicus [7],52.4
same,Activity,Rattus norvegicus [8],52.2
same,Activity,Rattus norvegicus [9],22.8
same,Activity,Rattus norvegicus [10],23.6
same,Activity,Rattus norvegicus [11],23.2
same,Activity,Rattus norvegicus [12],22
same,Activity,Rattus norvegicus [13],67.8
same,Activity,Rattus norvegicus [14],68.6
same,Activity,Rattus norvegicus [15],68.2
same,Activity,Rattus norvegicus [16],66.4
same,Activity,Rattus norvegicus [17],84.89 mmHg
same,Activity,Rattus norvegicus [18],78.92 mmHg
same,Activity,Rattus norvegicus [19],80.53 mmHg
same,Activity,Rattus norvegicus [20],85.23 mmHg
same,EC50,Rattus norvegicus [22],49 µg/mL
same,% NO release,Rattus norvegicus [23],0.23%
CC(C)NCC(O)COc1ccc(CC(N)=O)cc1 (stereo not drawn) [ATENOLOL],Activity,Rattus norvegicus [17],79.01 mmHg
same,Activity,Rattus norvegicus [18],63.44 mmHg
same,Activity,Rattus norvegicus [19],65.24 mmHg
same,Activity,Rattus norvegicus [20],69.93 mmHg
O=C(CO[N+](=O)[O-])NNC(=O)c1ccc(NCC(O)CN2C(=O)/C(=C/C=C/c3ccccc3)S/C2=N/c2ccccc2)cc1 (stereo not drawn),Activity,Rattus norvegicus [1],307.46
same,Activity,Rattus norvegicus [2],295.42
same,Activity,Rattus norvegicus [3],302.23
same,Activity,Rattus norvegicus [4],308.77
same,Activity,Rattus norvegicus [5],52.4
same,Activity,Rattus norvegicus [6],53.6
same,Activity,Rattus norvegicus [7],53.6
same,Activity,Rattus norvegicus [8],52.4
same,Activity,Rattus norvegicus [9],21
same,Activity,Rattus norvegicus [10],22.4
same,Activity,Rattus norvegicus [11],21.4
same,Activity,Rattus norvegicus [12],20.4
same,Activity,Rattus norvegicus [13],74.6
same,Activity,Rattus norvegicus [14],75.8
same,Activity,Rattus norvegicus [15],74.8
same,Activity,Rattus norvegicus [16],73.4
same,Activity,Rattus norvegicus [17],84.86 mmHg
same,Activity,Rattus norvegicus [18],77.54 mmHg
same,Activity,Rattus norvegicus [19],80.16 mmHg
same,Activity,Rattus norvegicus [20],90.58 mmHg
same,EC50,Rattus norvegicus [22],34.7 µg/mL
same,% NO release,Rattus norvegicus [23],0.24%

# Source: ChEMBL document CHEMBL1139305, “Design, synthesis and pharmacological screening of novel antihypertensive agents using hybrid approach” (Bioorg Med Chem, 2009)
